# Measured values published in ChEMBL document CHEMBL4513216, “Probing the Open Global Health Chemical Diversity Library for Multistage-Active Starting Points for Next-Generation Antimalarials” (ACS Infect Dis, 2020).
# Assay: Toxicity liver stage against HepG2, at 10uM
# Type: cell-based
# Design: test concentration 10 uM, cell line HepG2-A16-CD81EGFP
# Conditions: human, HepG2-A16-CD81EGFP cells; read-out: INHIBITION
# In short: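 Uninfected HepG2-A16-CD81EGFP cells, 3 × 10^3 per well, 1536-well, plated on prespotted compound at 10 μM final, parasite-free screening media added to match infected plates; puromycin 10 μM positive, DMSO 0.5% negative; run in parallel with 48 h PbLuc assay at 37 °C, 5% CO2; viability by CellTiter-Glo luminescence, normalized to controls.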
row,Structure (SMILES),cytotoxicity at 10 µM
1,O=c1[nH]c(NCCO)nc2c1C1(CCCC1)Cc1ccccc1-2,8.13%
2,Cc1n[nH]c2c1C(c1ccc(Br)cc1)SCC(=O)N2 (stereo not given),6.5%
3,Cc1nn2c(-c3snnc3C)nnc2s1,-4.19%
4,O=C(NC1CCCc2c1[nH]c1ccc(F)cc21)c1n[nH]c2c1CCC2 (stereo not given),51.7%
5,Cc1noc(CNC(=O)C2CSCCC(=O)N2)n1 (stereo not given),2.42%
6,Cc1cnc2n(c1=O)CC(C(=O)Nc1ccon1)CS2 (stereo not given),0.595%
7,CS(=O)(=O)N1C[C@H](C(=O)Nc2cnccn2)C[C@H]2OCC[C@H]21,10.7%
8,CCS(=O)(=O)N1CCCC2(CCCN2C(=O)c2cn(C)cn2)C1 (stereo not given),8.16%
9,CN1C(=O)CC[C@@H]2[C@H]1CCN2S(=O)(=O)Cc1ccccc1,-5.73%
10,CC(C)NC(=O)c1cc2c([nH]c1=O)CC(c1cccs1)CC2=O (stereo not given),-3.01%
11,CC(C)OCCCNC(=O)CN(c1ccc(F)c(F)c1)S(C)(=O)=O,9.96%
12,CC(C)Nc1nc(N2CCCC2)nc2c1CN(C(C)C)CC2,2.06%
13,CCn1nnc(NCc2cc(Br)cc(Br)c2OC)n1,13.3%
14,Cc1nn(C)c2c(NCCCn3cccn3)nc(C(C)C)nc12,6.67%
15,Cc1nn(C)c(C)c1C(=O)NN1CCOCC1,7.83%
16,COc1ccc(C(=O)Nc2c(C(=O)N(C)C)nn(C)c2C)cc1,6.03%
17,Oc1nc(N2CCCC2)nc2c1CCN(Cc1ccsc1)CC2,-12%
18,Cc1noc(C)c1-c1ccc(C2CCCN2C(=O)c2ccncn2)nc1 (stereo not given),-4.45%
19,Cc1nc(N)sc1C(=O)N1Cc2ccccc2OC2(CCOCC2)C1,-24.6%
20,COCc1cc(O)nc(C2CCCN(Cc3ccc(OC)cc3)C2)n1 (stereo not given),-1.25%
21,Cc1cc(C)cc(-c2ccc(CC3(C(=O)O)CCOCC3)cc2)c1,4.81%
22,N#CCCN(Cc1ccccn1)C(=O)c1cccc(CN2CCCC2)c1,4.93%

row,Structure (SMILES),cytotoxicity at 10 µM
1,Cc1c(NCc2ccccc2C#N)cccc1-n1cnnn1,15.4%
2,Cc1noc(C)c1CN(C)C(=O)c1nc(N2CCCC2)ncc1Cl,-41.6%
3,CN(C)C(CNC(=O)CCNC(=O)OCC(F)(F)F)c1ccsc1 (stereo not given),-45.2%
4,CCOc1ccc(Br)cc1S(=O)(=O)N(CC)Cc1ccc(N(C)C)cc1,14.1%
5,Cc1nn(C)c(C)c1C1COCCN1C(=O)CC(C)(C)C (stereo not given),-5.07%
6,CNC(=O)c1sccc1S(=O)(=O)Nc1ccc(C)cc1,11.4%
7,COc1cccnc1NC(=O)c1ccc(COCC(F)(F)F)cc1,-2.4%
8,CCSCc1cccc(NCc2cccnc2)c1,-1.32%
9,CCC(=O)Nc1ncn(Cc2cccnc2)n1,-11.3%
10,NC(=O)NC(=O)CCN1CCN(CC2CC2)c2ccccc21,17.9%
11,CN(Cc1cccc(C(N)=O)c1)c1ncc(C#N)cc1Cl,8.36%
12,Cc1cnc(CN2CCC(N(C)Cc3nnc(C)n3C)C2)cn1 (stereo not given),-10.7%
13,O=C(C1SCCc2sccc21)N1CCCCC1 (stereo not given),9.78%
14,C[C@H]1CN(C(=O)c2cccc(F)c2Cl)CCN1S(C)(=O)=O,-13.5%
15,CC(C)C1CN(C(=O)c2ccccc2)CCS1 (stereo not given),1.62%
16,CC(C)c1cccc(S(=O)(=O)NCCCN2CCC(O)CC2)c1,12.9%
17,Cc1csc(N2CCN(Cc3cccnc3)CC2C)n1 (stereo not given),11.2%
18,CCC(CNC1CCN(C(C)=O)CC1)Oc1cccc(C)c1 (stereo not given),6.42%
19,COc1ccc(N(C(=O)c2cnc(C)cn2)C(C)C)cc1F,-2.96%
20,CC(NCc1cnc(C2CCC2)s1)c1ccc(-n2cncn2)cc1 (stereo not given),1.44%
21,CC(=O)NCCCNCc1c(C)nn(CC(C)C)c1N(C)C,6.47%
22,O=C(COc1ccccc1)N(Cc1ccncc1)C1CC1,-46.1%

row,Structure (SMILES),cytotoxicity at 10 µM
1,CCOc1cccc(CNC(=O)CN2CCC3(CCOC3)C2)c1 (stereo not given),-42.1%
2,CCOCCN1CCCC1CS(N)(=O)=O (stereo not given),14.3%
3,CCN(C(=O)CN1CCCC1c1cc(C)no1)c1ccccc1C (stereo not given),-0.264%
4,CC(C)COCCC(=O)NS(=O)(=O)c1ccc(Cl)s1,-21.6%
5,Cc1noc(C)c1CN1CCN(c2ccnc(-c3ccccc3)n2)CC1,6%
6,CCOCC(=O)Nc1ncn(Cc2cccc(Br)c2)n1,-5.53%
7,COCCN1CC[C@]2(CN(C(=O)c3ccc[nH]3)C[C@H]2C)C1=O,2.53%
8,Cc1csc(NC(=O)[C@@H]2C[C@H]3[C@H](CCN3S(C)(=O)=O)O2)n1,1.64%
9,O=C(CC(F)(F)F)N1C[C@H]2CCN[C@H]2C1,2.95%
10,COCc1cnc2n1CCN(C(=O)c1cc3ccccc3o1)C2C (stereo not given),-105%
11,CN(C)CC(=O)N1CCC2(CC1)COCCN(Cc1ccncc1)C2,-80.8%
12,Cc1[nH]c2ccccc2c1-c1ccnc(NCCN2CCOCC2)n1,7.12%
13,Cc1n[nH]c(C)c1Sc1ccccc1NC(=O)N1CCN(C)CC1,-12.9%
14,Cc1ncc(CC(=O)N2CCCCC2CCN2CCCC2)c(=O)[nH]1 (stereo not given),-9.2%
15,CN1CCN([C@@H]2CCN(CC3=Cc4cc(Cl)ccc4OC3)C[C@H]2O)CC1,-5.87%
16,Cn1ncc2c1NC(=O)CC2c1cc2c(cc1Cl)OCO2 (stereo not given),55.6%
17,Cc1nc(CN2CCCC(CCc3cccc(C(F)(F)F)c3)C2)co1 (stereo not given),-0.0825%
18,Cc1cc(-n2cccn2)ccc1CN1CCOCC(CN(C)C)C1 (stereo not given),-38.2%
19,Cc1cnc(NCc2cnn(C)c2)nc1-c1cnn(C)c1,52.1%
20,Cn1ncc2c(NC3CCSC3)nc(-c3ccncc3)nc21 (stereo not given),21.6%
21,CCn1cc(CN2CCC(NS(C)(=O)=O)CC2)cc1C#N,-4.18%
22,OCCC1CN(c2ncnc3[nH]cnc23)CCN1Cc1ccccc1 (stereo not given),11.9%

row,Structure (SMILES),cytotoxicity at 10 µM
1,N#Cc1cnc(N2Cc3cnn(Cc4ccc(F)cc4)c3C2)nc1N,4.84%
2,CCc1nnc(CNC2CCN(c3ncnc4c(C)csc34)CC2)s1,10.5%
3,Cc1ncc2c(c1CNC(=O)C1(c3ccc(F)cc3)CC1)CCNC2,-46.6%
4,COCCC1(C(=O)O)CCN(c2cc(C)c3ccccc3n2)CC1,-41.6%
5,CCc1ccc(CN2CCN(c3ccc(C#N)cc3)C(=O)C2)nc1,-1.32%
6,CN(Cc1n[nH]c2c1CCCC2)c1nc(C2CC2)nc2c1CCNCC2,-10.3%
7,CCc1nc(N)nc(NCCC(=O)N2CCCC2)c1C,-42.5%
8,O=C(c1ccc(=O)[nH]c1)N1CCc2c(nc(-c3cccnc3)[nH]c2=O)C1,9.84%
9,CC(C)c1cc(N2CCC(NS(C)(=O)=O)CC2)n2nccc2n1,0.324%
10,Cc1nn2c(N3CCC(C(N)=O)CC3)cc(-c3ccccc3)nc2c1C,-2.83%
11,CCOC(=O)C1(CCOC)CCCN(Cc2nccn2CC)C1 (stereo not given),10.8%
12,CNC(=O)c1cn2cc(-c3ccccc3Cl)n(CC=C(C)C)c(=O)c2n1,-7.05%
13,CCN(CCn1cccn1)Cc1nc(-c2ccc(F)cc2)oc1C,1.07%
14,CC(C)NC(=O)c1nc(Cn2c(C(F)F)nc3ccccc32)no1,9.34%
15,CC(=O)Nc1ncc(S(=O)(=O)N2CCC(C)CC2)s1,14.8%
16,CCC[C@H]1CN(Cc2cc(C#N)n(C)c2C)C[C@@H]1NS(=O)(=O)CC,-153%
17,Cc1ccc(C)c(NC(=O)c2coc(C)n2)c1,-5.97%
18,COc1ccccc1OCCCN(C)c1cc(C)nc(N)n1,1.39%
19,COc1ccc(C2(NC(=O)CCn3cncn3)CCCCC2)cc1,-3.12%
20,N#Cc1cccc(C(=O)N2CCN(c3ncccn3)CC2)c1,-0.0581%
21,O=C(CCCn1cncn1)NC1CCc2nccn2C1 (stereo not given),2.03%
22,CC(C)CCc1nc(CNCC2CCCN2c2cccnn2)cs1 (stereo not given),-10.7%

row,Structure (SMILES),cytotoxicity at 10 µM
1,Cc1cc(CN2CCN(CC(O)c3ccc(C)c(C)c3)CC2)no1 (stereo not given),-2.96%
2,Cc1ncsc1C(=O)NC1CCN(Cc2ccc(C(F)(F)F)cc2)CC1,15.5%
3,CC(NC(=O)Nc1cccnc1N1CCCC1)c1ccn(C)c1 (stereo not given),-24.6%
4,Cc1cnn(CCC(=O)N2CCN(c3nc(C)cs3)CC2)c1,-11.9%
5,Cc1cc(S(=O)(=O)N2CCc3ccc(F)cc32)cc(C(=O)O)c1C,3.2%
6,CCn1cnnc1CNC(=O)N1CCC(C(=O)NC)CC1,2.65%
7,CN(Cc1cccs1)C(=O)CS(=O)(=O)Cc1ccc(Cl)c(Cl)c1,0.866%
8,O[C@@]1(c2ccccn2)CC[C@H]2CN(Cc3cccc(Cl)c3Cl)C[C@H]21,0.256%
9,Cc1ccc([C@]2(O)CC[C@H]3CN(Cc4cccc(Cl)c4Cl)C[C@H]32)nc1,9.42%
10,Cc1ccc(N2C[C@H]3CCC[C@@H](CN4CCOCC4)[C@H]3C2)nn1,10.7%
11,Cn1cc(CN2CCn3cc(CNC(=O)c4cccn4C)nc3C2)cn1,1.85%
12,COCCN1CCN(C(=O)N2CCCC2)Cc2ccc(C)nc21,-65.5%
13,Clc1ccc(COCC2CCN(Cc3ccccn3)CC2)cc1,4.94%
14,O=C(NC1CC1)N1CCc2ccc(=O)n(CCN3CCCC3)c2CC1,-0.603%
15,Cn1cc(CN2CC[C@H]3O[C@@H](C(=O)NC4CC4)CC[C@H]32)cn1,-1.55%
16,Cc1nnc(N2CC[C@H]3C[C@@H](C(=O)NC4CCCC4)O[C@H]3C2)s1,6.69%
17,c1cncc(COCc2n[nH]c3c2CN(Cc2ccco2)C3)c1,9.01%
18,CCC1=N[C@@]2(CC[C@@H]3CN(Cc4ccc(F)cc4)C[C@@H]32)C(=O)N1C,-106%
19,Cc1ccc(CN2CC[C@H]3OCC[C@@H](C(=O)N4CCCCO4)[C@@H]3C2)o1,3.54%
20,CC(C)n1nc(CN2CCOCC2)c2c1CN(C(=O)c1ccno1)C2,2.62%
21,CC(=O)N1CCCC1c1nnn2cc(-c3ccncc3)ccc12 (stereo not given),7.28%
22,c1ccc(CN2CCCC3(CCN(CC4CCCO4)CC3)C2)nc1 (stereo not given),-115%
